For 25 compounds, IC50 results are on record in ChEMBL document CHEMBL3853297, “Synthesis and biological evaluation of 4-(2-fluorophenoxy)-3,3'-bipyridine derivatives as potential c-met inhibitors” (Eur J Med Chem, 2016).

A short description of assay [1]: Cytotoxicity against human HT-29 cells after 72 hrs by MTT assay. The format is functional, cell-based. The note with it: HT-29, 72 h. The procedure, abridged:
(§1)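 Cells grown in MEM with 10% FBS; about 4×10^3 cells per well of 96-well plate, 24 h at 37 °C, 5% CO2, then test compounds at indicated final concentrations for 72 h. Each tested three times; IC50 as mean ± SD.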
(Tetrazolium assays rely on reduction of a dye to a coloured formazan, in cell work by metabolically active cells.)

A short description of assay [2]: Cytotoxicity against human A549 cells after 72 hrs by MTT assay. Particulars: A549, 72 h.
The nature of assay [3]: Cytotoxicity against human MKN45 cells after 72 hrs by MTT assay. Particulars: MKN-45, 72 h.
Assay [4] is described as follows: Cytotoxicity against human MDA-MB-231 cells after 72 hrs by MTT assay. The format is functional, cell-based. Particulars: MDA-MB-231, 72 h. The method in brief: as §1

The IC50 is the midpoint of a concentration-inhibition curve. A high value points to a need for much substance. Consider `O=C(Nc1ccc(Oc2ccncc2-c2cccnc2)c(F)c1)c1nn(-c2ccc(F)cc2)c(=O)c2ccccc12`, for which the IC50 in assay [1] amounted to 990 nM; in assay [2], 820 nM; in assay [3] it was 320 nM.
With `O=C(Nc1ccc(Oc2ccncc2-c2cccnc2)c(F)c1)C1=NN(c2ccc(F)c(F)c2)c2ccccc2S1(=O)=O`, the IC50 in assay [1] turned out to be 1550 nM; in assay [2], 1300 nM; in assay [3], 90 nM; in assay [4], 34 nM.
Taken in the same sequence, the figures for `O=C(Nc1ccc(Oc2ccncc2-c2cccnc2)c(F)c1)c1ccnn(-c2ccc(F)cc2)c1=O` were 4770 nM, 2880 nM, 3120 nM and 5200 nM.
For `COc1ccc(-n2nc(C(=O)Nc3ccc(Oc4ccncc4-c4cccnc4)c(F)c3)c(=O)n(C)c2=O)c(OC)c1` the same measures were 890 nM, 890 nM, 2820 nM and 3270 nM.
Taken in the same sequence, the figures for `Cn1cc(-c2ccc(F)cc2)cc(C(=O)Nc2ccc(Oc3ccncc3-c3cccnc3)c(F)c2)c1=O` were 11200 nM, 8300 nM, 7100 nM and 11900 nM.
As for `O=C(Nc1ccc(Oc2ccncc2-c2cccnc2)c(F)c1)c1nn(-c2cccc(F)c2)c(=O)c2ccccc12`, the IC50 was 410 nM in assay [1], 1750 nM in assay [2], 27 nM in assay [3] and 72 nM in assay [4].
In the case of `COc1ccc(Nc2cc(Nc3ccc(Oc4ccncc4-c4cccnc4)c(F)c3)ncn2)cc1`, the results for the IC50 in assay [1], in assay [2] and in assay [3] were 4110 nM, 2140 nM and 1010 nM, respectively.
For `Cn1cc(-c2ccccc2)cc(C(=O)Nc2ccc(Oc3ccncc3-c3cccnc3)c(F)c2)c1=O`, the IC50 came out at 7420 nM in assay [1], 7600 nM in assay [2], 5400 nM in assay [3] and 9500 nM in assay [4].
Taken in the same sequence, the figures for `Cn1c(=O)c(C(=O)Nc2ccc(Oc3ccncc3-c3cccnc3)c(F)c2)nn(-c2cccc(C(F)(F)F)c2)c1=O` were 510 nM, 460 nM, 1950 nM and 3980 nM.
With `Cn1c(=O)c(C(=O)Nc2ccc(Oc3ccncc3-c3cccnc3)c(F)c2)nn(-c2ccc(F)c(Cl)c2)c1=O`, the IC50 in assay [1] was 4780 nM; in assay [2], 12500 nM; in assay [3] it was 10100 nM; in assay [4], 11300 nM.
Take `Fc1ccc(Nc2cc(Nc3ccc(Oc4ccncc4-c4cccnc4)c(F)c3)ncn2)cc1`: the half-inhibitory concentration (IC50) is 330 nM in assay [1], 710 nM in assay [2], 160 nM in assay [3] and 14100 nM in assay [4].
Regarding `Cn1c(=O)c(C(=O)Nc2ccc(Oc3ccncc3-c3cccnc3)c(F)c2)nn(-c2ccccc2F)c1=O`, the IC50 in assay [1] is 2100 nM; in assay [2], 610 nM; in assay [3] it was 4780 nM; in assay [4], 6760 nM.
Taken in the same sequence, the figures for `Cn1c(=O)c(C(=O)Nc2ccc(Oc3ccncc3-c3cccnc3)c(F)c2)nn(-c2ccc(Cl)cc2)c1=O` were 440 nM, 930 nM, 1600 nM and 3220 nM.
Taken in the same sequence, the figures for `Fc1ccc(Nc2cc(Nc3ccc(Oc4ccncc4-c4cccnc4)c(F)c3)ncn2)cc1F` were 2320 nM, 7630 nM, 80 nM and 6770 nM.
Taken in the same sequence, the figures for `O=C(Nc1ccc(Oc2ccncc2-c2cccnc2)c(F)c1)c1ccnn(-c2ccc(Cl)cc2)c1=O` were 4560 nM, 6560 nM, 4230 nM and 4840 nM.
`Cn1c(=O)c(C(=O)Nc2ccc(Oc3ccncc3-c3cccnc3)c(F)c2)nn(-c2c(Cl)cccc2Cl)c1=O`: the IC50 in assay [1] was 780 nM; in assay [2], 720 nM; in assay [3], 3930 nM; in assay [4], 9690 nM.
In the case of `O=C(Nc1ccc(Oc2ccncc2-c2cccnc2)c(F)c1)c1nn(-c2ccccc2)c(=O)c2ccccc12`, the IC50 in assay [1] worked out at 1240 nM; in assay [2] it was 7900 nM; in assay [3], 90 nM; in assay [4] it was 8200 nM.
Taken in the same sequence, the figures for `Fc1cc(Nc2cc(Nc3cccc(Cl)c3)ncn2)ccc1Oc1ccncc1-c1cccnc1` were 690 nM, 180 nM, 30 nM and 90 nM.
In the case of `O=C(Nc1ccc(Oc2ccncc2-c2cccnc2)c(F)c1)c1nn(-c2ccc(Cl)cc2)c(=O)c2ccccc12`, the IC50 in assay [1] worked out at 710 nM; in assay [2], 1020 nM; in assay [3] it was 430 nM.
On to `COc1ccc(-n2nc(C(=O)Nc3ccc(Oc4ccncc4-c4cccnc4)c(F)c3)c3ccccc3c2=O)cc1`, for which the IC50 in assay [2] came out at 6800 nM; in assay [3], 740 nM; in assay [4], 10400 nM.
Regarding `Fc1cc(Nc2cc(Nc3ccc(Cl)cc3)ncn2)ccc1Oc1ccncc1-c1cccnc1`, the figures for the IC50 in assay [1], in assay [2] and in assay [3] were 980 nM, 1610 nM and 240 nM, respectively.
Regarding `O=C(Nc1ccc(Oc2ccncc2-c2cccnc2)c(F)c1)C1=NN(c2cccc(F)c2)c2ccccc2S1(=O)=O`, the IC50 in assay [1] came out at 430 nM; in assay [2], 900 nM; in assay [3], 3 nM; in assay [4] it was 10 nM.
In the case of `COc1cc(Nc2cc(Nc3ccc(Oc4ccncc4-c4cccnc4)c(F)c3)ncn2)cc(OC)c1`, the IC50 was 1130 nM in assay [1], 560 nM in assay [2], 1750 nM in assay [3] and 4240 nM in assay [4].
For `Fc1cc(Nc2cc(Nc3ccccc3)ncn2)ccc1Oc1ccncc1-c1cccnc1` the same measures were 880 nM, 410 nM, 6300 nM and 2740 nM.
Taken in the same sequence, the figures for `O=C(Nc1ccc(Oc2ccncc2-c2cccnc2)c(F)c1)C1=NN(c2ccccc2C(F)(F)F)c2ccccc2S1(=O)=O` were 190 nM, 120 nM, 27 nM and 46 nM.
